Assay results as given in ChEMBL document CHEMBL3244396, “Synthesis and antileukemic activity of 5-substituted 2,3-dihydro-6,7-bis(hydroxymethyl)-1H-pyrrolizine diesters” (J Med Chem, 1977).
≈ marks a conversion by molar mass, not a printed value.

Key:
Mus musculus [1] = experiment: Toxicity in female CDF1 mouse allografted with mouse P388 cells assessed as animal survival at 400 mg/kg, ip administered daily for 9 days as saline with Tween-80 solution starting 24 hrs after tumor inoculation; type: organism-based; set-up: dose 400 mg/kg, route intraperitoneal; conditions: in vivo
Method in brief: (§1)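 P-388 leukemia ascitic fluid implanted ip. Compound dosed ip in saline with Tween-80 vehicle, once daily for nine doses from 24 h after tumor inoculation. Acute toxicity scored as toxicity-day survivors per group. Survival was followed up to 30 days, with 30-day survival counted as "cure". Follows NCI screening protocols.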

P388 [2] = experiment: Antitumor activity against mouse P388 cells allografted in female CDF1 mouse assessed as disease cures by measuring 30-days host survival at 200 mg/kg, ip administered daily for 9 days as saline with Tween-80 solution starting 24 hrs after tumor inoculation relative to control; type: functional; conditions: route intraperitoneal
Method in brief: (§2)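 P388 ascitic cell inoculum given ip to CDF1 mice of the sex in each line. Nine daily ip doses in saline with Tween-80 as vehicle, starting 24 h after inoculation. Median survival time expressed as %T/C (>125 significant); "cure" defined as 30-day survival.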

P388 [3] = experiment: Antitumor activity against mouse P388 cells allografted in female CDF1 mouse assessed as disease cures by measuring 30-days host survival at 100 mg/kg, ip administered daily for 9 days as saline with Tween-80 solution starting 24 hrs after tumor inoculation relative to control; type: functional; conditions: route intraperitoneal; method in brief: as §2
Mus musculus [4] = experiment: Toxicity in female CDF1 mouse allografted with mouse P388 cells assessed as animal survival at 200 mg/kg, ip administered daily for 9 days as saline with Tween-80 solution starting 24 hrs after tumor inoculation; type: organism-based; set-up: dose 200 mg/kg, route intraperitoneal; conditions: in vivo; method in brief: as §1
Mus musculus [5] = experiment: Toxicity in female CDF1 mouse allografted with mouse P388 cells assessed as animal survival at 100 mg/kg, ip administered daily for 9 days as saline with Tween-80 solution starting 24 hrs after tumor inoculation; type: organism-based; set-up: dose 100 mg/kg, route intraperitoneal; conditions: in vivo; method in brief: as §1
Mus musculus [6] = experiment: Toxicity in female BDF1 mouse allografted with mouse L1210 cells assessed as animal survival at 200 mg/kg, ip administered daily for 9 days as Klucel suspension starting 24 hrs after tumor inoculation measured on fifth day; type: organism-based; set-up: dose 200 mg/kg, route intraperitoneal; conditions: in vivo
Method in brief: (§3)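 L1210 leukemia passaged as ascitic fluid and inoculated ip. Test agent given ip as a Klucel (hydroxypropylcellulose) suspension, nine daily doses starting 24 h after tumor inoculation. Acute toxicity read as toxicity-day survivors per group (out of 6), recorded on day 5. Animal weight difference T − C was also recorded. Follows NCI screening protocols.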

P388 [7] = experiment: Antitumor activity against mouse P388 cells allografted in female CDF1 mouse assessed as change in body weight at 400 mg/kg, ip administered daily for 9 days as saline with Tween-80 solution starting 24 hrs after tumor inoculation; type: functional; conditions: route intraperitoneal
Method in brief: (§4)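 Ascitic fluid carrying P388 cells was inoculated ip. Compound was given ip in nine daily doses, starting 24 h after inoculation, in Klucel (hydroxypropylcellulose) suspension or in saline with Tween-80. Body-weight difference (treated minus control) was recorded on day 5. Survival was scored as %T/C of median survival time, and 30-day survival counted as cure.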

P388 [8] = experiment: Antitumor activity against mouse P388 cells allografted in female CDF1 mouse assessed as disease cures by measuring 30-days host survival at 400 mg/kg, ip administered daily for 9 days as saline with Tween-80 solution starting 24 hrs after tumor inoculation relative to control; type: functional; conditions: route intraperitoneal; method in brief: as §2
L1210 [9] = experiment: Antileukemic activity against mouse L1210 cells allografted in female BDF1 mouse assessed as change in body weight at 100 mg/kg, ip administered daily for 9 days as Klucel suspension starting 24 hrs after tumor inoculation; type: functional; conditions: route intraperitoneal
Method in brief: (§5)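 Ascitic fluid carrying L1210 cells was inoculated ip. Compound was given ip as a Klucel (hydroxypropylcellulose) suspension in nine daily doses, starting 24 h after inoculation. Body-weight difference (treated minus control) was recorded on day 5. Survival was scored as %T/C of mean survival time.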

L1210 [10] = experiment: Antileukemic activity against mouse L1210 cells allografted in female BDF1 mouse assessed as host mean survival time at 50 mg/kg, ip administered daily for 9 days as Klucel suspension starting 24 hrs after tumor inoculation relative to control; type: functional; conditions: route intraperitoneal
Method in brief: (§6)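 L1210 leukemia given as an ascitic fluid cell inoculum, ip, to mice of the strain and sex in each line. Test material was given ip for nine daily doses starting 24 h after inoculation, in a Klucel (hydroxypropylcellulose) suspension. Read-out is mean survival time as %T/C versus controls, with >125 taken as significant.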

L1210 [11] = experiment: Antileukemic activity against mouse L1210 cells allografted in female BDF1 mouse assessed as change in body weight at 50 mg/kg, ip administered daily for 9 days as Klucel suspension starting 24 hrs after tumor inoculation; type: functional; conditions: route intraperitoneal; method in brief: as §5
Mus musculus [12] = experiment: Toxicity in female BDF1 mouse allografted with mouse L1210 cells assessed as animal survival at 50 mg/kg, ip administered daily for 9 days as Klucel suspension starting 24 hrs after tumor inoculation measured on fifth day; type: organism-based; set-up: dose 50 mg/kg, route intraperitoneal; conditions: in vivo; method in brief: as §3
P388 [13] = experiment: Antitumor activity against mouse P388 cells allografted in female CDF1 mouse assessed as change in body weight at 100 mg/kg, ip administered daily for 9 days as saline with Tween-80 solution starting 24 hrs after tumor inoculation; type: functional; conditions: route intraperitoneal; method in brief: as §4
L1210 [14] = experiment: Antileukemic activity against mouse L1210 cells allografted in female BDF1 mouse assessed as host mean survival time at 200 mg/kg, ip administered daily for 9 days as Klucel suspension starting 24 hrs after tumor inoculation relative to control; type: functional; conditions: route intraperitoneal; method in brief: as §6
L1210 [15] = experiment: Antileukemic activity against mouse L1210 cells allografted in female BDF1 mouse assessed as change in body weight at 200 mg/kg, ip administered daily for 9 days as Klucel suspension starting 24 hrs after tumor inoculation; type: functional; conditions: route intraperitoneal; method in brief: as §5
L1210 [16] = experiment: Antileukemic activity against mouse L1210 cells allografted in female BDF1 mouse assessed as host mean survival time at 100 mg/kg, ip administered daily for 9 days as Klucel suspension starting 24 hrs after tumor inoculation relative to control; type: functional; conditions: route intraperitoneal; method in brief: as §6
P388 [17] = experiment: Antitumor activity against mouse P388 cells allografted in female CDF1 mouse assessed as change in body weight at 200 mg/kg, ip administered daily for 9 days as saline with Tween-80 solution starting 24 hrs after tumor inoculation; type: functional; conditions: route intraperitoneal; method in brief: as §4
Mus musculus [18] = experiment: Toxicity in female BDF1 mouse allografted with mouse L1210 cells assessed as animal survival at 100 mg/kg, ip administered daily for 9 days as Klucel suspension starting 24 hrs after tumor inoculation measured on fifth day; type: organism-based; set-up: dose 100 mg/kg, route intraperitoneal; conditions: in vivo
Method in brief: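 Female BDF1 mice bearing ip ascitic L1210 inoculum got nine daily ip doses in a Klucel suspension, starting 24 h after tumor inoculation. Toxicity was scored as toxicity-day survivors out of the group, recorded on the fifth day. Animal weight difference (T − C) was also tabulated.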

P388 [19] = experiment: Antitumor activity against mouse P388 cells allografted in female CDF1 mouse assessed as change in body weight at 50 mg/kg, ip administered daily for 9 days as Klucel suspension starting 24 hrs after tumor inoculation; type: functional; conditions: route intraperitoneal; method in brief: as §4
P388 [20] = experiment: Antitumor activity against mouse P388 cells allografted in female CDF1 mouse assessed as disease cures by measuring 30-days host survival at 100 mg/kg, ip administered daily for 9 days as Klucel suspension starting 24 hrs after tumor inoculation relative to control; type: functional; conditions: route intraperitoneal
Method in brief: (§7)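 P388 leukemia given as an ascitic fluid cell inoculum, ip, to mice of the strain and sex in each line. Nine daily ip doses were given in a Klucel (hydroxypropylcellulose) suspension, starting 24 h after inoculation. Read-out is median survival time as %T/C, with >125 taken as significant; a "cure" means 30-day survival.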

Mus musculus [21] = experiment: Toxicity in female CDF1 mouse allografted with mouse P388 cells assessed as animal survival at 50 mg/kg, ip administered daily for 9 days as Klucel suspension starting 24 hrs after tumor inoculation; type: organism-based; set-up: dose 50 mg/kg, route intraperitoneal; conditions: in vivo
Method in brief: (§8)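 P-388 leukemia ascitic fluid inoculated ip. Compound given ip as a suspension in Klucel (hydroxypropylcellulose), once daily for nine doses beginning 24 h post-inoculation. Acute toxicity assessed as toxicity-day survivors per group. Survival was followed up to 30 days, with 30-day survival counted as "cure". Follows NCI screening protocols.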

Mus musculus [22] = experiment: Toxicity in female CDF1 mouse allografted with mouse P388 cells assessed as animal survival at 100 mg/kg, ip administered daily for 9 days as Klucel suspension starting 24 hrs after tumor inoculation; type: organism-based; set-up: dose 100 mg/kg, route intraperitoneal; conditions: in vivo; method in brief: as §8
P388 [23] = experiment: Antitumor activity against mouse P388 cells allografted in female CDF1 mouse assessed as disease cures by measuring 30-days host survival at 200 mg/kg, ip administered daily for 9 days as Klucel suspension starting 24 hrs after tumor inoculation relative to control; type: functional; conditions: route intraperitoneal; method in brief: as §7
P388 [24] = experiment: Antitumor activity against mouse P388 cells allografted in female CDF1 mouse assessed as change in body weight at 100 mg/kg, ip administered daily for 9 days as Klucel suspension starting 24 hrs after tumor inoculation; type: functional; conditions: route intraperitoneal; method in brief: as §4
[25] = Cytotoxicity against human 9KB cells treated as ethanol solution; type: functional; conditions: read-out: ED50 (the source's name)
Method in brief: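 Compound applied as an ethanol solution; activity read out as ED50 under the general screening protocol.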

Mus musculus [26] = experiment: Toxicity in female CDF1 mouse allografted with mouse P388 cells assessed as animal survival at 200 mg/kg, ip administered daily for 9 days as Klucel suspension starting 24 hrs after tumor inoculation; type: organism-based; set-up: dose 200 mg/kg, route intraperitoneal; conditions: in vivo; method in brief: as §8
P388 [27] = experiment: Antitumor activity against mouse P388 cells allografted in female CDF1 mouse assessed as change in body weight at 200 mg/kg, ip administered daily for 9 days as Klucel suspension starting 24 hrs after tumor inoculation; type: functional; conditions: route intraperitoneal; method in brief: as §4
P388 [28] = experiment: Antitumor activity against mouse P388 cells allografted in female CDF1 mouse assessed as disease cures by measuring 30-days host survival at 50 mg/kg, ip administered daily for 9 days as Klucel suspension starting 24 hrs after tumor inoculation relative to control; type: functional; conditions: route intraperitoneal; method in brief: as §7

| Structure (SMILES) | Activity (Mus musculus [6]) | Activity (L1210 [9]) [g] | T/C (L1210 [10]) [%] | Activity (L1210 [11]) [g] | Activity (Mus musculus [12]) | T/C (L1210 [14]) [%] | Activity (L1210 [15]) [g] | T/C (L1210 [16]) [%] | Activity (Mus musculus [18]) | Activity (P388 [19]) [g] | T/C (P388 [20]) [%] | Activity (Mus musculus [21]) | T/C (P388 [23]) [%] | Activity (P388 [24]) [g] | EC50 [25] [µg/mL] | Activity (P388 [27]) [g] | T/C (P388 [28]) [%] | further results |
| --- | --- | --- | --- | --- | --- | --- | --- | --- | --- | --- | --- | --- | --- | --- | --- | --- | --- | --- |
| COC(=O)c1c(C(=O)OC)c(-c2ccc(Cl)c(Cl)c2)n2c1CCC2 | Non-toxic | 3.4 | 91 | 2.8 | Non-toxic | 98 | 1.1 | 88 | Non-toxic |  |  |  |  |  |  |  |  | Activity (Mus musculus [1]): Non-toxic; T/C (P388 [2]): 89%; T/C (P388 [3]): 87%; Activity (Mus musculus [4]): Non-toxic; Activity (Mus musculus [5]): Non-toxic; Activity (P388 [7]): -0.2 g; T/C (P388 [8]): 88%; Activity (P388 [13]): 0.2 g; Activity (P388 [17]): 0.2 g |
| CNC(=O)OCc1c(COC(=O)NC)c(-c2ccccc2)n2c1CCC2 | Non-toxic | -1.5 | 104 | -2.6 | Non-toxic | 110 | -3.1 | 104 | Non-toxic | -2.1 | 124 | Non-toxic | 59 | -1.8 | 22 (≈ 61.6 µM) | -3.5 | 124 | Activity (Mus musculus [22]): Non-toxic; Activity (Mus musculus [26]): Non-toxic |
| OCc1c(CO)c(C(F)(F)F)n2c1CCC2 | Toxic | -1.1 | 107 | -0.3 | Non-toxic |  | -2.8 | 104 | Non-toxic | 2.1 | 104 | Non-toxic | 108 | 0.6 | 25 (≈ 106 µM) | 1.1 | 104 |  |
